Source: ChEMBL document CHEMBL1154223, “Oxygenated lignans from the fruits of Schisandra arisanensis” (2009)

Key:
Format in all cases: functional
PBMC [1] = assay: Inhibition of 0.2 ug/ml PHA-stimulated human PBMC proliferation assessed as [3H]thymidine uptake at 100 uM after 3 days by scintillation counting
Procedure, shortened: (§1)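 Human PBMC at 2 × 10^6 cells/mL were plated with or without PHA and exposed to test compound at 100 µM. Cultures were kept at 37 °C in humidified 5% CO2-air for 3 days, then pulsed with tritiated thymidine at 1 µCi/well for 16 h. Cells were harvested onto glass fiber filters, and radioactivity was counted by scintillation. Results are given as % inhibition.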

PBMC [2] = assay: Inhibition of 5 ug/ml PHA-stimulated human PBMC proliferation assessed as [3H]thymidine uptake at 100 uM after 3 days by scintillation counting; procedure, shortened: as §1
PBMC [3] = assay: Inhibition of human PBMC proliferation assessed as [3H]thymidine uptake at 100 uM after 3 days by scintillation counting; procedure, shortened: as §1
PBMC [4] = assay: Inhibition of human PBMC proliferation assessed as [3H]thymidine uptake at 5 uM after 3 days by scintillation counting
PBMC [5] = assay: Inhibition of 5 ug/ml PHA-stimulated human PBMC proliferation assessed as [3H]thymidine uptake at 5 uM after 3 days by scintillation counting

## C/C=C(/C)C(=O)O[C@H]1c2cc(OC)c(OC)c(OC)c2-c2c(cc(O)c(OC)c2OC)C[C@@H](C)[C@@]1(C)O
PBMC [1]
  inhibition (INH): 67%
PBMC [2]
  inhibition (INH): 44.3%
PBMC [3]
  inhibition at 100 µM: 44.5%

## COc1cc([C@@H]2c3cc(OC)c(OC)cc3C(=O)[C@@H](C)[C@H]2C)ccc1O
PBMC [1]
  inhibition (INH): 82.7%
PBMC [2]
  inhibition (INH): 95.6%
PBMC [3]
  inhibition at 100 µM: 61%

## C/C=C(/C)C(=O)O[C@H]1c2cc3c(c(OC)c2-c2c(cc(OC)c(OC)c2O)C[C@H](C)[C@]1(C)O)OCO3
PBMC [1]
  inhibition (INH): 16.4%
PBMC [2]
  inhibition (INH): 14.6%
PBMC [3]
  inhibition at 100 µM: 12.7%

## CC=C(C)C(=O)O[C@H]1c2cc3c(c(OC)c2-c2c(cc(OC)c(OC)c2OC)C[C@H](C)[C@]1(C)O)OCO3
PBMC [1]
  inhibition (INH): 75.2%
PBMC [2]
  inhibition (INH): 58.9%
PBMC [3]
  inhibition at 100 µM: 36.1%

## C/C=C(/C)C(=O)O[C@H]1c2cc(OC)c(OC)c(O)c2-c2c(cc3c(c2OC)OCO3)C[C@@H](C)[C@@]1(C)O
PBMC [1]
  inhibition (INH): 74%
PBMC [2]
  inhibition (INH): 66.6%
PBMC [3]
  inhibition at 100 µM: 47%

## COc1cc2c(c(O)c1OC)-c1c(cc(O)c(OC)c1OC)C[C@H](C)[C@H](C)C2 [ARISANSCHININ F]
PBMC [1]
  inhibition (INH): 81.7%
PBMC [2]
  inhibition (INH): 92.9%
PBMC [3]
  inhibition at 100 µM: 58.5%

## COc1cc2c(c(O)c1OC)-c1c(cc(O)c(OC)c1OC)C[C@@H](C)[C@@H](C)C2 [ARISANSCHININ G]
PBMC [1]
  inhibition (INH): 76.3%
PBMC [2]
  inhibition (INH): 92.5%
PBMC [3]
  inhibition at 100 µM: 54.7%

## COc1cc([C@@H]2c3cc(OC)c(O)cc3C(=O)[C@@H](C)[C@H]2C)ccc1O [ARISANTETRALONE A]
PBMC [1]
  inhibition (INH): 78.1%
PBMC [2]
  inhibition (INH): 91.9%
PBMC [3]
  inhibition at 100 µM: 59.7%

## COc1cc([C@@H]2c3cc(O)c(OC)cc3C(=O)[C@@H](C)[C@H]2C)ccc1O [ARISANTETRALONE B]
PBMC [1]
  inhibition (INH): 75.3%
PBMC [2]
  inhibition (INH): 90.8%
PBMC [3]
  inhibition at 100 µM: 56.9%

## COc1cc2c(cc1O)C(=O)[C@@H](C)[C@@H](C)[C@@H]2c1ccc(OC)c(OC)c1 [ARISANTETRALONE C]
PBMC [1]
  inhibition (INH): 76.3%
PBMC [2]
  inhibition (INH): 89.3%
PBMC [3]
  inhibition at 100 µM: 54.1%

## COc1cc2c(cc1O)C(=O)[C@H](C)[C@@H](C)[C@@H]2c1ccc(OC)c(OC)c1 [ARISANTETRALONE D]
PBMC [1]
  inhibition (INH): 70.1%
PBMC [2]
  inhibition (INH): 83.9%
PBMC [3]
  inhibition at 100 µM: 34.1%

## C/C=C/C[C@@H](C)[C@@H](O)[C@H]1C(=O)N[C@@H](CC)C(=O)N(C)CC(=O)N(C)[C@@H](CC(C)C)C(=O)N[C@@H](C(C)C)C(=O)N(C)[C@@H](CC(C)C)C(=O)N[C@@H](C)C(=O)N[C@H](C)C(=O)N(C)[C@@H](CC(C)C)C(=O)N(C)[C@@H](CC(C)C)C(=O)N(C)[C@@H](C(C)C)C(=O)N1C [CYCLOSPORINE]
PBMC [4]
  inhibition at 5 µM: 25.5%
PBMC [5]
  inhibition (INH): 89.9%

## COc1cc2c(c(OC)c1OC)-c1c(cc3c(c1OC)OCO3)[C@H](OC(=O)c1ccccc1)[C@@](C)(O)[C@@H](C)C2 [GOMISIN G]
PBMC [1]
  inhibition (INH): 75.8%
PBMC [2]
  inhibition (INH): 88.6%
PBMC [3]
  inhibition at 100 µM: 46.2%

## COc1cc(C[C@@H](C)[C@@H](C)Cc2cc(O)c(OC)c(OC)c2)cc(O)c1OC [PREGOMISIN]
PBMC [1]
  inhibition (INH): 83%
PBMC [2]
  inhibition (INH): 95.6%
PBMC [3]
  inhibition at 100 µM: 63.9%

## COc1cc2c(c(O)c1OC)-c1c(cc(OC)c(OC)c1OC)C[C@@H](C)[C@@H](C)C2 [SCHISANHENOL]
PBMC [1]
  inhibition (INH): 80.1%
PBMC [2]
  inhibition (INH): 76%
PBMC [3]
  inhibition at 100 µM: 60.8%
